Screening results deposited in PubChem by several laboratories.
HTRA1 inh = HTRA1 serine protease inhibitors, primary screen, biochemical, fluorescence polarization, HTS; inhibition, % at 5.96 µM; 340,000 tested, 0.5% active; Q92743; recombinant HTRA1, FP-rhodamine activity-based probe; in the data active means inhibition above about 36%;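 further: 0% = enzyme with DMSO and 100% = wells lacking enzyme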
Target sequence (Q92743 whole entry, looked up): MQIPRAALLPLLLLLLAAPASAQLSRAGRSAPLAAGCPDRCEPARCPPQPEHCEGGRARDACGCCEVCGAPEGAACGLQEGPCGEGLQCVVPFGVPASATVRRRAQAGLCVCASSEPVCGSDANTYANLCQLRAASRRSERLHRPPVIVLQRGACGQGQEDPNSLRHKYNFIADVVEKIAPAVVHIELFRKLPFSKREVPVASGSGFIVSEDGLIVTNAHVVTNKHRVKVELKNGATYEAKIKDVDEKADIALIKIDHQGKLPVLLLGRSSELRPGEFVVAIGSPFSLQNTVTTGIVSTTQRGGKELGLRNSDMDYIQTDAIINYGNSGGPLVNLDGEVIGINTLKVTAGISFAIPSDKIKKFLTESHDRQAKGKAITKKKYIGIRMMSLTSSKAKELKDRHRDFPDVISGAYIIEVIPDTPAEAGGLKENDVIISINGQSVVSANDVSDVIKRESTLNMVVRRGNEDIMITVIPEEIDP
SIAE primary = human SIAE inhibitors, primary screen, biochemical, fluorescence polarization, FP-Rh probe, 1536-well HTS | Sialate O-acetylesterase (Homo sapiens), Q9HAT2 | SIAE FP-Rh probe binding | inhibition, % at 9.66 µM | 370,000 tested, 0.69% active;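 active means inhibition above a cutoff: mean of compounds within the control limits plus 3 SD of those, cut at about 17% in these data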;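 further: 0% = plate median of compound wells and 100% = probe without SIAE protein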
TCR CD3 inh = inhibitors of human TCR-CD3 interaction, primary screen, biochemical, fluorescence, TAMRA-labeled TCR probe; inhibition, % at 9.4 µM; T-cell receptor (TCR); AID 651800, 2012; 360,000 tested, 0.37% active; in the data active means inhibition above about 19%;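 further: recombinant mutant TCR 2C K166C tagged with TAMRA read by polarization; 0% = receptor in buffer alone and 100% = receptor with positive control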
ARNT TACC3 PPI = disruptors of ARNT/TACC3 protein interaction, primary screen, biochemical, AlphaScreen, single concentration; inhibition, % at 9.99 µM; AlphaScreen His-ARNT PAS-B/GST-TACC3 binding, luminescence; TACC3 fragment carries E629A point mutation; 390,000 tested, 0.66% active; Transforming acidic coiled-coil-containing protein 3 (Homo sapiens), Q9Y6A5;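 active means mean inhibition of replicates at least 50% and at least half of replicates each reaching 50%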;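 further: 0% = complete ARNT plus TACC3 wells and 100% = ARNT alone without TACC3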
mABHD4 FP = ABHD4 inhibitors, primary screen, biochemical, fluorescence polarization, mouse | purified mABHD4, FP-Rh probe fluorescence polarization | inhibition, % at 8.92 µM | 370,000 tested, 0.54% active | AID 720543, 2013;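 active means inhibition exceeding the mean over every tested compound plus 3 SD, cut at about 30% in these data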;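 further: 0% = plate median of compound wells and 100% = S159A mutant with DMSO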
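System: mouse ABHD4 enzyme, wild type / Medium: HEPES pH 7.0, NaCl, Pluronic buffer / Reagent: FP-Rh activity-based fluorescent probe / Control set: S159A mutant high control, sample median low control / Detection: fluorescence polarization with parallel and perpendicular emission, 525/598 nm / Schedule: 45 min + 60 min at 25 °C / Compound dosing: 8.92 µM, single dose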
mABHD4 conf = ABHD4 inhibitors, retest, confirmation, biochemical, fluorescence polarization, mouse | 1,800 tested, 55% active | purified mABHD4, FP-Rh probe fluorescence polarization | AID 720658, 2013 | shares compounds with mABHD4 FP | inhibition, % at 8.92 µM;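 active means mean inhibition across replicates above the hit cutoff set in the primary screen, cut at about 30% in these data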;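 further: 0% = wild-type ABHD4 with DMSO and 100% = catalytically dead S159A mutant with DMSO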
An asterisk follows results filed as active; . = no result given; + = active, no number. A selection: hits, their analogues and other compounds. The true share with any hit is near 1.8%.

SMILES	HTRA1 inh	SIAE primary	TCR CD3 inh	ARNT TACC3 PPI	mABHD4 FP	mABHD4 conf
NNc1nc2ccc(F)cc2s1	30	11	7	20	42*	26
CCc1cc(C)cc(OCCNC(=O)c2ncn[nH]2)c1	5	1	-1	33	-8	.
Cc1cccc(-n2c(-c3ccccc3)c[nH]c2=S)c1C	0	9	6	7	9	.
CC(=O)Nc1cccc(/C(C)=N/Nc2ccc(S(=O)(=O)Nc3ccccc3C(=O)O)cc2[N+](=O)[O-])c1	7	7	5	5	42*	63*
Cn1c(=O)c2c(nc(SCc3nn[nH]n3)n2Cc2ccccc2F)n(C)c1=O	8	6	5	9	+	7
Cc1ccc(S(=O)(=O)c2ccc(C)cc2)cc1	0	-11	2	-3	1	.
Cc1ccc(S(=O)(=O)N2CC[C@H]3[C@H](CO)Nc4ccc(Br)cc4[C@H]32)cc1	.	.	.	-1	.	.
O=C(O)c1ccc(NS(=O)(=O)c2ccc3c(c2)C2C=CCC2C(c2ccccc2F)N3)cc1 (configuration not stated)	22	6	-1	11	42*	26
C[C@H](CO)N1C[C@H](C)[C@@H](CN(C)C(=O)Nc2ccc(C(F)(F)F)cc2)OCCCC[C@H](C)Oc2ccc(NS(C)(=O)=O)cc2C1=O	.	.	.	1	.	.
CCC(C)Sc1cc(-c2nc3ccccn3c2NC2CCCCC2)ccc1OC (configuration not stated)	-21	10	6	14	47*	45*
CO[C@H]1CN(C)C(=O)c2cc(NC(=O)C3CC3)ccc2OC[C@H](C)N(C(C)=O)C[C@H]1C	.	.	.	-8	.	.
C/C(CC(=O)Nc1ccccn1)=N\NC(=O)c1ccc2ccccc2c1	-18	-3	-2	1	-4	.
CCOc1cc(S(=O)(=O)n2cc(-c3ccc(F)cc3)c(N)n2)cc(OCC)c1OCC	-36	-2	7	6	49*	65*
CCOc1cc(-c2cn(S(=O)(=O)c3cccc4nsnc34)nc2N)cc(OCC)c1OCC	-4	4	0	-4	31*	51*
O=C(OCC(=O)N1CCCCC1)c1cc2ccccc2cc1O	-6	-2	-5	3	-4	.
COC(=O)CCCC1=CC2=CC(=O)C(C)(OC(=O)c3cccs3)C(=O)C2=CN1Cc1ccco1 (configuration not stated)	16	13	6	10	32*	14
O=C(O)CN1C(=O)/C(=C2\SC(=S)N(C(Cc3ccccc3)C(=O)O)C2=O)c2ccccc21 (configuration not stated)	-3	2	-17	3	56*	45*
Nc1ccc(C(=O)Nc2ccccc2C(=O)O)cc1	1	0	4	12	9	.
CC(C#N)(NC(=O)CN1CCN(S(=O)(=O)c2cccc(F)c2)CC1)C1CC1 (configuration not stated)	3	-10	6	.	3	.
O=C([C@H]1[C@H](CO)[C@H]2Cn3c(ccc(-c4ccc(F)cc4)c3=O)[C@H]2N1Cc1cocn1)N1CCOCC1	.	.	.	-1	.	.
C=CCNC(=O)c1ccc(-c2nc(-c3ccccc3)cs2)cc1	-9	-1	-6	-1	-2	.
O=C(NCCc1ccc(Cl)cc1)c1ccc2c(=O)[nH]c3c(C(=O)NCC4CCCO4)sc(=S)n3c2c1 (configuration not stated)	.	7	1	.	36*	33*
Cc1cc2nc(CCN(C(=S)NCC(C)C)C3CCCC3)[nH]c2cc1C	-42	-4	-7	-2	42*	48*
C[C@H]1CN([C@@H](C)CO)C(=O)c2cc(NS(=O)(=O)c3cn(C)cn3)ccc2O[C@@H]1CN(C)Cc1ccncc1	.	.	.	-2	.	.
CC1=NN(Cc2ccccc2)C(=O)C1C(c1ccccc1)C(C#N)C#N (configuration not stated)	3	8	6	6	53*	-10
SMILES	HTRA1 inh	SIAE primary	TCR CD3 inh	ARNT TACC3 PPI	mABHD4 FP	mABHD4 conf
COc1cccc(/C=N/Nc2nccnc2Cl)c1O	1	-1	1	.	30*	41*
COc1cccc(NC(=O)C2CCN(S(=O)(=O)c3ccc4[nH]c(=O)oc4c3)CC2)c1	2	-7	-2	6	42*	43*
O=C(/C=C/Nc1ccc(Nc2ccccc2)cc1)c1cccs1	33	11	-1	-5	34*	-2
C[C@H]1CN([C@@H](C)CO)C(=O)c2cccc(NS(=O)(=O)c3cccs3)c2O[C@@H]1CN(C)Cc1ccncc1	.	.	.	-9	.	.
O=C(C1CC1)N1C[C@@H]2[C@H](c3ccccc31)[C@H](CO)N2C(=O)c1ccccn1	.	.	.	3	.	.
O=C(CN1CCN(c2ccc(O)cc2)CC1)Nc1ccccc1C(=O)NCCc1ccccc1	27	10	-6	8	32*	21
CC/C(C)=N/Nc1nc2c(c(=O)[nH]c(=O)n2C)n1Cc1ccccc1	11	-4	9	-10	34*	18
Cc1cccc(Nc2cc(C)c3c(O)cccc3n2)c1C	9	9	-5	37	30*	42*
O=C(NNC(=O)c1ccncc1)Nc1ccc(Br)cc1	-1	4	-3	-2	4	.
COc1ccc(CNCc2cc3c(cc2[N+](=O)[O-])OCO3)cc1	11	11	10	1	33*	6
CC1CCN(c2ccc(C(=O)O)cc2NS(=O)(=O)c2ccccc2[N+](=O)[O-])CC1	.	1	.	.	44*	42*
COc1ccc(NC(=O)C(c2cc3c(cc2[N+](=O)[O-])OCO3)N2CCN(C=O)CC2)cc1 (configuration not stated)	5	9	2	-1	31*	0
CC(C)(C)c1ccc(-c2cc(NC(=O)Cc3c[nH]c4ccccc34)ccc2Nc2cccnc2)cc1	.	11	-4	.	41*	55*
CCOc1cc(/C=C2\N=C(SCC)SC2=O)cc([N+](=O)[O-])c1OC(C)=O	22	-2	-3	-11	42*	83*
Cc1nc(CSc2ccc(Cl)cc2)cc(N2CCOCC2)n1	-4	-3	-3	4	1	.
COc1ccc(/C=N/NC(=S)Nc2ccccc2[N+](=O)[O-])cc1O	16	-1	8	-2	44*	24
C[C@@H]1CN([C@H](C)CO)C(=O)c2cccc(NC(=O)c3ccc(-c4nccs4)cc3)c2O[C@H]1CN(C)C(=O)Nc1ccc(C(F)(F)F)cc1	.	.	.	-13	.	.
CO[C@@H]1CN(C)C(=O)c2ccc(NC(=O)C3CC3)cc2OC[C@H](C)N(C(=O)c2ccncc2)C[C@H]1C	.	.	.	-5	.	.
